Measurements taken from ChEMBL document CHEMBL1817589, “Synthesis and antibacterial activity of C2-symmetric binaphthyl scaffolded amino acid derivatives” (2011).
Converted amounts (≈) assume the structure as drawn.

Tests used:
Enterococcus faecium [1] = assay: Antibacterial activity against vancomycin-resistant Enterococcus faecium isolate 820; assay type: functional
Procedure, shortened: (§1)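 Wild-type and clinical E. faecium isolates were grown in Enterococcosal broth. Overnight stationary-phase cultures were diluted 1:1000 into fresh medium and incubated with two-fold compound dilutions (seven concentrations) overnight at 37 °C in 96-well plates. The MIC was recorded as the […], and values were rounded.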

Enterococcus faecium [2] = assay: Antibacterial activity against vancomycin-resistant Enterococcus faecium isolate 449; assay type: functional; procedure, shortened: as §1
Enterococcus faecium [3] = assay: Antibacterial activity against vancomycin-resistant Enterococcus faecium isolate 243; assay type: functional; procedure, shortened: as §1
Staphylococcus aureus [4] = assay: Antibacterial activity against vancomycin-sensitive Staphylococcus aureus ATCC 6538P; assay type: functional
Enterococcus faecium [5] = assay: Antibacterial activity against vancomycin-sensitive Enterococcus faecium isolate 987
Staphylococcus aureus [6] = assay: Antibacterial activity against Staphylococcus aureus; assay type: functional
[7] = Enterococcus faecium, isolate 243, read-out: MIC
[8] = Staphylococcus aureus, ATCC 6538P, read-out: MIC

MIC (Staphylococcus aureus [6]) | SMILES | MIC (Enterococcus faecium [1]) | MIC (Enterococcus faecium [2]) | MIC (Enterococcus faecium [3]; [7]) | MIC (Staphylococcus aureus [4]; [8]) | MIC (Enterococcus faecium [5]) | MIC (Enterococcus faecium [3]) | MIC (Staphylococcus aureus [4])
– | N=C(N)NCCCC[C@@H](NC(=O)CCCOc1ccc2ccccc2c1-c1c(OCCCC(=O)N[C@H](CCCCNC(=N)N)C(=O)OCc2ccccc2)ccc2ccccc12)C(=O)OCc1ccccc1 | 59 µM (≈ 57.8 µg/mL) | 59 µM (≈ 57.8 µg/mL) | 59 µM (≈ 57.8 µg/mL) | 4 µM (≈ 3.92 µg/mL) | 119 µM (≈ 117 µg/mL) | – | –
5 µM (≈ 3.29 µg/mL) | C=CCOc1ccc2ccccc2c1-c1c(OCCCC(=O)N[C@H](CCCNC(=N)N)C(=O)OCc2ccccc2)ccc2ccccc12 | – | – | – | – | – | – | –
– | N=C(N)NCCC[C@@H](NC(=O)CCCOc1ccc2ccccc2c1-c1c(OCCCC(=O)N[C@H](CCCNC(=N)N)C(=O)NCc2ccccc2)ccc2ccccc12)C(=O)NCc1ccccc1 | 122 µM (≈ 116 µg/mL) | 61 µM (≈ 57.9 µg/mL) | 61 µM (≈ 57.9 µg/mL) | 2 µM (≈ 1.9 µg/mL) | 122 µM (≈ 116 µg/mL) | – | –
– | COC(=O)[C@@H](CCCNC(=N)N)NC(=O)CCCOc1ccc2ccccc2c1-c1c(OCCCC(=O)N[C@H](CCCNC(=N)N)C(=O)OC)ccc2ccccc12 | > 143 µM | > 143 µM | – | 18 µM (≈ 14.4 µg/mL) | – | – | –
– | N=C(N)NCCCC[C@@H](NC(=O)CCCOc1ccc2ccccc2c1-c1c(OCCCC(=O)N[C@H](CCCCNC(=N)N)C(=O)OCc2cccc3ccccc23)ccc2ccccc12)C(=O)OCc1cccc2ccccc12 | 54 µM (≈ 58.3 µg/mL) | 109 µM (≈ 118 µg/mL) | > 109 µM | 7 µM (≈ 7.56 µg/mL) | > 108 µM | – | –
– | CN[C@H](CC(C)C)C(=O)N[C@H]1C(=O)N[C@@H](CC(N)=O)C(=O)N[C@H]2C(=O)N[C@H]3C(=O)N[C@H](C(=O)N[C@H](C(=O)O)c4cc(O)cc(O)c4-c4cc3ccc4O)[C@H](O)c3ccc(c(Cl)c3)Oc3cc2cc(c3O[C@@H]2O[C@H](CO)[C@@H](O)[C@H](O)[C@H]2O[C@H]2C[C@](C)(N)[C@H](O)[C@H](C)O2)Oc2ccc(cc2Cl)[C@H]1O [VANCOMYCIN] | > 86 µM | 43 µM (≈ 62.3 µg/mL) | 1 µM (≈ 1.45 µg/mL) | 1 µM (≈ 1.45 µg/mL) | < 1 µM | – | –
– | NCCCC[C@@H](NC(=O)CCCOc1ccc2ccccc2c1-c1c(OCCCC(=O)N[C@H](CCCCN)C(=O)OCc2ccccn2)ccc2ccccc12)C(=O)OCc1ccccn1 | > 129 µM | > 129 µM | > 129 µM | 129 µM (≈ 116 µg/mL) | > 129 µM | – | –
– | NCCCC[C@@H](NC(=O)CCCOc1ccc2ccccc2c1-c1c(OCCCC(=O)N[C@H](CCCCN)C(=O)OCc2ccccc2)ccc2ccccc12)C(=O)OCc1ccccc1 | 65 µM (≈ 58.2 µg/mL) | 65 µM (≈ 58.2 µg/mL) | 129 µM (≈ 115 µg/mL) | 4 µM (≈ 3.58 µg/mL) | 129 µM (≈ 115 µg/mL) | – | –
– | N=C(N)NCCC[C@@H](NC(=O)CCCOc1ccc2ccccc2c1-c1c(OCCCC(=O)N[C@H](CCCNC(=N)N)C(=O)OCc2ccccn2)ccc2ccccc12)C(=O)OCc1ccccn1 | > 122 µM | > 122 µM | > 122 µM | 15 µM (≈ 14.3 µg/mL) | > 122 µM | – | –
2 µM (≈ 1.71 µg/mL) | C=CCOc1ccc2ccccc2c1-c1c(OCC(=O)N[C@H](CCCCN)C(=O)N[C@H](CCCNC(=N)N)C(=O)N[C@@H](CC=C)C(=O)OCc2ccccc2)ccc2ccccc12 | – | – | – | – | – | – | –
2 µM (≈ 1.5 µg/mL) | C=CCc1cc2ccccc2c(-c2c(OC)c(CC(NC(C)=O)C(=O)N[C@H](CCCNC(=N)N)C(=O)N[C@@H](CC=C)C(=O)OC)cc3ccccc23)c1OC (some centres undefined) | – | – | – | – | – | – | –
– | NCCCC[C@@H](NC(=O)CCCOc1ccc2ccccc2c1-c1c(OCCCC(=O)N[C@H](CCCCN)C(=O)OCc2cccc3ccccc23)ccc2ccccc12)C(=O)OCc1cccc2ccccc12 | 59 µM (≈ 58.7 µg/mL) | 117 µM (≈ 116 µg/mL) | > 117 µM | 7 µM (≈ 6.97 µg/mL) | 117 µM (≈ 116 µg/mL) | – | –
– | COC(=O)[C@@H](CCCCN)NC(=O)CCCOc1ccc2ccccc2c1-c1c(OCCCC(=O)N[C@H](CCCCN)C(=O)OC)ccc2ccccc12 | – | – | – | > 153 µM | – | – | –
– | N=C(N)NCCC[C@@H](NC(=O)CCCOc1ccc2ccccc2c1-c1c(OCCCC(=O)N[C@H](CCCNC(=N)N)C(=O)OCc2ccccc2)ccc2ccccc12)C(=O)OCc1ccccc1 (stereo in doubt; 21) | 31 µM (≈ 29.5 µg/mL) | 31 µM (≈ 29.5 µg/mL) | 61 µM (≈ 58 µg/mL) | 2 µM (≈ 1.9 µg/mL) | 31 µM (≈ 29.5 µg/mL) | – | –
– | Cl.Cl.N=C(N)NCCC[C@@H](NC(=O)CCCOc1ccc2ccccc2c1-c1c(OCCCC(=O)N[C@H](CCCNC(=N)N)C(=O)OCc2ccccc2)ccc2ccccc12)C(=O)OCc1ccccc1 (stereo in doubt; 22) | – | – | – | – | – | 31 µM | 4 µM
